Experimental data of several laboratories.
Converted amounts (≈) assume the structure as drawn.

SMILES	organism	test	test system	setting	measurement	result
CN[C@H](CC(C)C)C(=O)N[C@H]1C(=O)N[C@@H](CC(N)=O)C(=O)N[C@H]2C(=O)N[C@H]3C(=O)N[C@H](C(=O)N[C@H](C(=O)O)c4cc(O)cc(O)c4-c4cc3ccc4O)[C@H](O)c3ccc(c(Cl)c3)Oc3cc2cc(c3O[C@@H]2O[C@H](CO)[C@@H](O)[C@H](O)[C@H]2O[C@H]2C[C@](C)(N)[C@H](O)[C@H](C)O2)Oc2ccc(cc2Cl)[C@H]1O	Staphylococcus haemolyticus	microbial growth		clinical isolate	MIC	0.78 µg/mL (≈ 0.538 µM)
COc1ccc(Nc2cnnc3cc(-c4ccc(N5CCN(C)CC5)cc4)ccc23)nc1	Trypanosoma cruzi	parasite growth	C2C12	intracellular, amastigote	EC50	2100 nM
CC1CCC(C(C)C)C(OC2=C(Cl)C(=O)c3ccccc3C2=O)C1 (stereo not shown)	Alternaria alternata	microbial growth, broth dilution			MIC	12 µg/mL (≈ 34.6 µM)
COC(=O)N[C@H](C(=O)N1CC2(CC2)C[C@H]1c1nc(-c2ccc3c(c2)C(F)(F)c2cc(-c4ccc5[nH]c([C@@H]6[C@H]7CC[C@H](C7)N6C(=O)[C@@H](NC(=O)OC)C(C)C)nc5c4)ccc2-3)c[nH]1)C(C)C	Trypanosoma cruzi	parasite growth	Vero, TULAHUEN	72 h, intracellular, amastigote	IC50	60 nM
CN1CCN(c2ncc(-c3ccc4nncc(Nc5ncccn5)c4c3)cn2)CC1	Trypanosoma cruzi	parasite growth	C2C12	intracellular, amastigote	EC50	> 10000 nM
OC(Cn1cncn1)(Cn1cncn1)c1ccc(F)cc1F	Alternaria alternata	microbial growth, broth dilution			MIC	10 µg/mL (≈ 32.7 µM)
CN1CCN(c2ncc(-c3ccc4nncc(Nc5cnccn5)c4c3)cn2)CC1	Trypanosoma cruzi	parasite growth	C2C12	intracellular, amastigote	EC50	> 10000 nM
O=C(Cn1ccnc1[N+](=O)[O-])NCc1ccccc1	Trypanosoma cruzi	parasite growth	LLC-MK2	48 h, intracellular, amastigote	IC50	0.71 µg/mL
CC[C@@H]1/C=C(\C)C[C@H](C)C[C@H](OC)[C@H]2O[C@@](O)(C(=O)C(=O)N3CCCC[C@H]3C(=O)O[C@H](/C(C)=C/[C@@H]3CC[C@H](Cl)[C@H](OC)C3)[C@H](C)[C@@H](O)CC1=O)[C@H](C)C[C@@H]2OC	Trypanosoma cruzi	parasite growth	Vero, TULAHUEN	72 h, intracellular, amastigote	IC50	2130 nM
CC1(C)S[C@@H]2[C@H](NC(=O)[C@H](N)c3ccccc3)C(=O)N2[C@H]1C(=O)O	Staphylococcus haemolyticus	microbial growth		clinical isolate	MIC	> 200 µg/mL
